Several values for one entry are separate records, joined by “and”; a condition that tells them apart may be missing. Equal values may be shown once.
System: Fibroblast
Assay: Multiplex assay against human fibroblast
Assay type: toxicity, cell-based
Settings: number of replicates 2
Method in brief: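 Four dyes were applied at seeding to live cells: Hoechst33342, BioTracker Green Microtubule Cytoskeleton Dye, MitoTracker Red and Annexin V Alexa Fluor 680. Imaging after compound addition used a CQ1 microscope at 37°C and 5% CO2. CellPathfinder machine-learning gating then sorted cells into Hoechst high-intensity objects or normal cells, normal cells into healthy, pyknosed or fragmented nuclei, and pyknosed cells into mitotic or apoptotic, with tubulin, mitochondrial-mass and membrane-permeability phenotypes given as per cents of healthy-nucleus cells.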

[1] = 12 h, 1 µM, compound concentration 1 uM
[2] = 12 h, 10 µM, compound concentration 10 uM
[3] = 24 h, 1 µM, compound concentration 1 uM
[4] = 24 h, 10 µM, compound concentration 10 uM
[5] = 48 h, 1 µM, compound concentration 1 uM
[6] = 48 h, 10 µM, compound concentration 10 uM

Compound: Cc1ccc2c(c1CCC(=O)O)CC[C@@H](NS(=O)(=O)c1ccc(Cl)cc1)C2 [TERUTROBAN]
- Population Apoptotic (%) [1]: 25% and 43%
- Population Fragmented Nuclei (%) [1]: 8%
- Population Healthy Nuclei (%) [1]: 71% and 75%
- Population Hoechst High Intensity Objects (%) [1]: 0%
- Population Membrane Permeable-Phenotype (%) [1]: 5% and 3%
- Population Mitochondria Different-Phenotype (%) [1]: 1%
- Population Mitotic Cells (%) [1]: 74% and 56%
- Population Normal (%) [1]: 100%
- Population Pyknosed Nuclei (%) [1]: 19% and 15%
- Population Tubulin-Different-Phenotype (%) [1]: 10% and 7%
- Total Cell Count [1]: 221 and 236
- Population Apoptotic (%) [2]: 40% and 55%
- Population Fragmented Nuclei (%) [2]: 8% and 15%
- Population Healthy Nuclei (%) [2]: 69% and 67%
- Population Hoechst High Intensity Objects (%) [2]: 0%
- Population Membrane Permeable-Phenotype (%) [2]: 11% and 7%
- Population Mitochondria Different-Phenotype (%) [2]: 1% and 0%
- Population Mitotic Cells (%) [2]: 59% and 44%
- Population Normal (%) [2]: 100%
- Population Pyknosed Nuclei (%) [2]: 21% and 16%
- Population Tubulin-Different-Phenotype (%) [2]: 26% and 19%
- Total Cell Count [2]: 203 and 208
- Population Apoptotic (%) [3]: 50% and 40%
- Population Fragmented Nuclei (%) [3]: 10% and 14%
- Population Healthy Nuclei (%) [3]: 74% and 75%
- Population Hoechst High Intensity Objects (%) [3]: 0%
- Population Membrane Permeable-Phenotype (%) [3]: 1%
- Population Mitochondria Different-Phenotype (%) [3]: 1% and 0%
- Population Mitotic Cells (%) [3]: 50% and 59%
- Population Normal (%) [3]: 100%
- Population Pyknosed Nuclei (%) [3]: 14% and 10%
- Population Tubulin-Different-Phenotype (%) [3]: 9% and 3%
- Total Cell Count [3]: 219 and 249
- Population Apoptotic (%) [4]: 52% and 51%
- Population Fragmented Nuclei (%) [4]: 10% and 14%
- Population Healthy Nuclei (%) [4]: 73% and 72%
- Population Hoechst High Intensity Objects (%) [4]: 0%
- Population Membrane Permeable-Phenotype (%) [4]: 5% and 8%
- Population Mitochondria Different-Phenotype (%) [4]: 2% and 0%
- Population Mitotic Cells (%) [4]: 47% and 48%
- Population Normal (%) [4]: 100%
- Population Pyknosed Nuclei (%) [4]: 16% and 13%
- Population Tubulin-Different-Phenotype (%) [4]: 20% and 11%
- Total Cell Count [4]: 218 and 222
- Population Apoptotic (%) [5]: 70% and 77%
- Population Fragmented Nuclei (%) [5]: 13% and 14%
- Population Healthy Nuclei (%) [5]: 77% and 76%
- Population Hoechst High Intensity Objects (%) [5]: 0%
- Population Membrane Permeable-Phenotype (%) [5]: 5% and 2%
- Population Mitochondria Different-Phenotype (%) [5]: 0%
- Population Mitotic Cells (%) [5]: 30% and 22%
- Population Normal (%) [5]: 100%
- Population Pyknosed Nuclei (%) [5]: 8%
- Population Tubulin-Different-Phenotype (%) [5]: 7% and 1%
- Total Cell Count [5]: 225 and 259
- Population Apoptotic (%) [6]: 62% and 38%
- Population Fragmented Nuclei (%) [6]: 8% and 16%
- Population Healthy Nuclei (%) [6]: 79% and 77%
- Population Hoechst High Intensity Objects (%) [6]: 0%
- Population Membrane Permeable-Phenotype (%) [6]: 6% and 3%
- Population Mitochondria Different-Phenotype (%) [6]: 1% and 0%
- Population Mitotic Cells (%) [6]: 37% and 61%
- Population Normal (%) [6]: 100%
- Population Pyknosed Nuclei (%) [6]: 12% and 5%
- Population Tubulin-Different-Phenotype (%) [6]: 12%
- Total Cell Count [6]: 230 and 225

Reference: ChEMBL document CHEMBL5303300, “EUbOPEN Chemogenomics Library - Multiplex” (2023)
